Results from different studies.
Protocols differ between the studies behind these lines.
CDK7 with cyclin H: Cyclin-dependent kinase 7, with cyclin H (CDK7, Homo sapiens, UniProt P50613)
CES1: Liver carboxylesterase 1 (CES1, Homo sapiens, UniProt P23141)
HDAC6: Protein deacetylase HDAC6 (HDAC6, Homo sapiens, UniProt Q9UBN7)
ACSL4: Long-chain-fatty-acid--CoA ligase 4 (ACSL4, Homo sapiens, UniProt O60488)

Cc1cc(S(=O)(=O)NCCO[C@H]2CC[C@H](CN3CCC(c4ccn5c(N6CCC(=O)NC6=O)cnc5c4)CC3)CC2)ccc1Nc1ncc2cc(Cl)c(=O)n(C3CCCC3)c2n1 — IC50 (CDK7 with cyclin H; enzyme activity, inhibitor, radiometric): 3.8 µM
CCc1oc2ccccc2c1C(=O)c1cc(Br)c(O)c(Br)c1 — IC50 (Solute carrier organic anion transporter family member 2B1 (SLCO2B1, Homo sapiens, UniProt O94956); transporter uptake, inhibitor, radiometric): 0.209 µM
CN1CCC(CNc2ccc3ncc(-c4cccc(OC(F)(F)F)c4)n3n2)CC1 — IC50 (5-hydroxytryptamine receptor 1B (HTR1B, Homo sapiens, UniProt P28222); cAMP, agonist): 0.095 µM
CCC(CC)COC(=O)[C@H](C)N[P@](=O)(OC[C@H]1O[C@@](C#N)(c2ccc3c(N)ncnn23)[C@H](O)[C@@H]1O)Oc1ccccc1 — IC50 (CES1; enzyme activity, inhibitor, absorbance): 36.2 µM
COc1ccc(N(Cc2csc(-c3ccccc3)n2)C(=O)CCCCCC(=O)NO)cc1 — IC50 (HDAC6; enzyme activity, inhibitor): 0.0027 µM
COC(=O)/C=C/c1ccc(OCCN(C)c2ccccc2)cc1 — IC50 (ACSL4; enzyme activity, inhibitor): 1.5 µM
O=C(CNc1cccc2c1C(=O)N(C1CCC(=O)NC1=O)C2=O)NCCCCCCN1CCc2c(c3ccccc3n2Cc2ccc(C(=O)NO)cc2)C1 (stereo not shown) — IC50 (HDAC6; enzyme activity, inhibitor, fluorescence): 0.04 µM
CN(CCOc1ccc(CC2SC(=O)NC2=O)cc1)c1ccccc1 (stereo not shown) — IC50 (ACSL4; enzyme activity, inhibitor): 0.4 µM
O=C(COc1ccc(C2CCC(=O)NC2=O)cc1)NCCCCCCN1CCc2c(c3ccccc3n2Cc2ccc(C(=O)NO)cc2)C1 (stereo not shown) — IC50 (HDAC6; enzyme activity, inhibitor, fluorescence): 0.025 µM
CNS(=O)(=O)c1ccc(Nc2ncc(C(F)(F)F)c([C@H]3CC[C@](C)(O)CC3)n2)c(C)c1 — IC50 (CDK7 with cyclin H; enzyme activity, inhibitor, radiometric): 2.13 µM
COC(=O)c1cc(OC)c2c(c1-c1c(C(=O)OC)cc(OC)c3c1OCO3)OCO2 — IC50 (CES1; enzyme activity, inhibitor): 11.4 µM
O=C(NO)c1ccc(Cn2cnc3c(Nc4ccc(F)c(Cl)c4)ncnc32)cc1 — IC50 (HDAC6; enzyme activity, inhibitor, fluorescence): 0.00617 µM
CNS(=O)(=O)c1ccc(Nc2ncc3cc(Cl)c(=O)n(C4CCCC4)c3n2)c(C)c1 — IC50 (CDK7 with cyclin H; enzyme activity, inhibitor, radiometric): 1.6 µM
CN(CCCOc1ccc(CC2SC(=O)NC2=O)cc1)c1ccccc1 (stereo not shown) — IC50 (ACSL4; enzyme activity, inhibitor): 0.6 µM
COc1ccc(Nc2ncnc3c2ncn3Cc2ccc(C(=O)NO)cc2)cc1 — IC50 (HDAC6; enzyme activity, inhibitor, fluorescence): < 0.002 µM
COC(=O)/C=C/c1ccc(OCCN(C)C(=O)c2ccc(C3(C(F)(F)F)N=N3)cc2)cc1 — IC50 (ACSL4; enzyme activity, inhibitor): 24.4 µM
COc1ccc(N(Cc2csc(-c3ccc(Br)cc3)n2)C(=O)CCCCCC(=O)NO)cc1 — IC50 (HDAC6; enzyme activity, inhibitor): 0.0032 µM
CN(CCOc1cccc(CC2SC(=O)NC2=O)c1)c1ccccc1 (stereo not shown) — IC50 (ACSL4; enzyme activity, inhibitor): 10.1 µM
CN(C)C(=O)c1cc2cnc(Nc3ccc(-c4ccc5c(=O)cc(N6CCOCC6)oc5c4)cc3)nc2n1C1CCCC1 — IC50 (CDK7 with cyclin H; enzyme activity, inhibitor): > 10 µM
COC(=O)/C=C/c1ccc(OCCN(C)C(=O)c2ccccc2)cc1 — IC50 (Long-chain-fatty-acid--CoA ligase 4 (ACSL4, Homo sapiens, UniProt O60488, Q302M); enzyme activity, inhibitor): 7.1 µM
O=C1CCC(N2C(=O)c3cccc(NCC(=O)OCCCCc4cn(CCCCCCN5CCc6c(c7ccccc7n6Cc6ccc(C(=O)NO)cc6)C5)nn4)c3C2=O)C(=O)N1 (stereo not shown) — IC50 (HDAC6; enzyme activity, inhibitor, fluorescence): 0.047 µM
COC(=O)CCCc1ccc(OCCN(C)c2ccccc2)cc1 — IC50 (ACSL4; enzyme activity, inhibitor): > 50 µM
COCCN1CCN(Cc2ccc(-c3n[nH]c4c3C(=O)c3c(NC(=O)NN5CCOCC5)cccc3-4)cc2)CC1 — IC50 (Protein kinase 6 (Plasmodium falciparum, UniProt Q8IDW1); enzyme activity, inhibitor, radiometric): 0.832 µM
CNS(=O)(=O)c1ccc(Nc2ncc(C(F)(F)F)c(N3CCCC(C)(O)C3)n2)c(C)c1 (stereo not shown) — IC50 (CDK7 with cyclin H; enzyme activity, inhibitor, radiometric): 2.51 µM
CCc1ccc(CCOc2ccc(CC3SC(=O)NC3=O)cc2)nc1 (stereo not shown) — IC50 (ACSL4; enzyme activity, inhibitor): 6.4 µM
